Blank lines part the entries; values can stand above or below the molecule they belong to.
Tests used:
PdZA = test: Displacement of PdZA from PtdSer/PtdIns; type: binding; details: vesicles with 5 or 12.5 µM PtdIns(4,5)P2, 15% PtdSer
PLCδ1 PH domain = target: T1, PLCδ1 PH domain (Rattus norvegicus, UniProt P10688); test: Isothermal titration calorimetry, PLCδ1 PH domain; type: binding; details: read-out: dissociation constant (KD) by ITC; PBS, 25°C; three independent experiments
T1 sequence (P10688 11-140): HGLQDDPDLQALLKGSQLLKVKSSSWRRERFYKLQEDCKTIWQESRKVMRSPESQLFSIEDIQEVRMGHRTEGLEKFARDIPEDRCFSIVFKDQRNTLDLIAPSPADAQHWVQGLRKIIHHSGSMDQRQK

[1] = target: T2, ASAP1 PH domain, arginine 360 mutant (Mus musculus, UniProt Q9QWY8, R360Q); test: diC4-PtdIns; type: binding; details: canonical-site mutant
T2 sequence (Q9QWY8 325-451 R360Q): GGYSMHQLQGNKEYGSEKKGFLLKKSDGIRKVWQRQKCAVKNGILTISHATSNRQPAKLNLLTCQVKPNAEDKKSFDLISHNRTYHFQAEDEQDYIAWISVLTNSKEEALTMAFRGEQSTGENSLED
In short: (§1)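 ASAP1 PH domain, wild-type or site-directed mutant, is used at 1 µM and mixed with varying diC4-PtdIns(4,5)P2 in 20 mM HEPES pH 7.4, 100 mM NaCl. Tryptophan fluorescence spectra are recorded with excitation at 280 nm and emission at 310–450 nm. Signal is normalized to fluorescence without diC4-PtdIns(4,5)P2 and plotted against lipid concentration.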

ASAP1 [2] = target: T3, ASAP1 (Mus musculus, UniProt Q9QWY8); details: cited from earlier work
T3 sequence (Q9QWY8 325-724): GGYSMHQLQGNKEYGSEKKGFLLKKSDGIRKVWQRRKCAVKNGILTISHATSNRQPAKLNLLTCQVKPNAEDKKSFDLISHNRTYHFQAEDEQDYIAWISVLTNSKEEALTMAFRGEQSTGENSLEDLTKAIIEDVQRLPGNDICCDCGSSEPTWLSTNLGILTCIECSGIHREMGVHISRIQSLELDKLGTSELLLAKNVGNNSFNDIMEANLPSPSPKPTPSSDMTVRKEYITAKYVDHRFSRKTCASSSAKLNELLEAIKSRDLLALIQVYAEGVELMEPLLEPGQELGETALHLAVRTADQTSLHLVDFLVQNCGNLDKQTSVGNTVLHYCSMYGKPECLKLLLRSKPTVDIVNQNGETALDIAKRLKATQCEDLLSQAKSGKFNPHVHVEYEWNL

[3] = target: T4, ASAP1 PH domain, lysine 355 mutant (Mus musculus, UniProt Q9QWY8, K355N); test: diC4-PtdIns; type: binding; details: atypical-site mutant
T4 sequence (Q9QWY8 325-451 K355N): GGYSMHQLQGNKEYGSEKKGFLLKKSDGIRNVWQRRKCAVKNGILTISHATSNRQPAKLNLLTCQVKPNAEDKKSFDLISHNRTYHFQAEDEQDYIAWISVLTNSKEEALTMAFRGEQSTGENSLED
In short: as §1

ASAP1 [4] = target: T3, ASAP1; test: Anionic phospholipid dependence of ASAP1; type: biochemical; details: LUVs; from C50 values
In short: (§2)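 Construct is PZA, the PH–Arf GAP–ankyrin repeat fragment of ASAP1, prepared as previously described. It is titrated into reactions with myrArf1·GTP as substrate and LUVs of the indicated lipid composition (e.g. 15% PtdSer, 10% PtdIns(4,5)P2, or both). Reactions run 3 min. Percent of Arf-bound GTP hydrolyzed is plotted against PZA concentration. C50 is the PZA concentration giving 50% hydrolysis, estimated from three experiments.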

myrArf1·GTP = type: biochemical; details: absence of anionic phospholipid
In short: as §2

Molecule: O=P(O)(O)O[C@@H]1[C@H](O)[C@H](O)[C@@H](OP(=O)(O)O)[C@H](OP(=O)(O)O)[C@H]1O [Ins(1,4,5)P3, inositol 1,4,5-trisphosphate]
Ins(1,4,5)P3 concentration displacing half of the protein from LUVs (PdZA): less than half the PtdIns(4,5)P2 concentration
Kd (PLCδ1 PH domain): 180 ± 30 nM

Molecule: Phosphatidylinositol 4,5-bisphosphate [PtdIns(4,5)P2]
increase of ASAP1 enzymatic activity on binding to the PH domain (ASAP1 [2]; ref Kam et al., 2000): approximately 10,000 fold
increase of GAP activity compared with PtdSer alone (ASAP1 [4]): ~1,500 fold
increase of GAP activity compared with no anionic lipid (ASAP1 [4]): approximately 20,000 fold

B1: Wild-type: His10-[325–724]ASAP1: fragment of ASAP1 comprising the PH, Arf GAP, and Ankyrin repeat domains (protein, UniProt Q9ULH1 325-724, looked up, fragment)
chain: SEKKGYLLKKSDGIRKVWQRRKCSVKNGILTISHATSNRQPAKLNLLTCQVKPNAEDKKSFDLISHNRTYHFQAEDEQDYVAWISVLTNSKEEALTMAFRGEQSAGENSLEDLTKAIIEDVQRLPGNDICCDCGSSEPTWLSTNLGILTCIECSGIHREMGVHISRIQSLELDKLGTSELLLAKNVGNNSFNDIMEANLPSPSPKPTPSSDMTVRKEYITAKYVDHRFSRKTCSTSSAKLNELLEAIKSRDLLALIQVYAEGVELMEPLLEPGQELGETALHLAVRTADQTSLHLVDFLVQNCGNLDKQTALGNTVLHYCSMYSKPECLKLLLRSKPTVDIVNQAGETALDIAKRLKATQCEDLLSQAKSGKFNPHVHVEYEWNLRQEEIDESDDDLDDK
modifications: His10 tag
amount of ASAP1 necessary to hydrolyze 50% of the GTP bound to Arf (C50) (myrArf1·GTP): 1 µM

Further lines, with some results ahead:

binding compared with wild-type protein (tryptophan fluorescence) [1]: reduced binding
binding compared with wild-type protein (tryptophan fluorescence) [3]: no effect on binding
Molecule: CCCC(=O)OC[C@H](COP(=O)(O)O[C@@H]1[C@H](O)[C@H](O)[C@@H](OP(=O)(O)O)[C@H](OP(=O)(O)O)[C@H]1O)OC(=O)CCC [diC4-PtdIns(4,5)P2, dibutyryl PtdIns(4,5)P2]
increase of ASAP1 activity at saturating concentrations (ASAP1 [2]; soluble lipid, no bilayer, ref Che et al., 2005): 2- to 4 fold

increase of GAP activity compared with no anionic lipid (ASAP1 [4]): 15 fold
Molecule: phosphatidylserine [PtdSer]
